Compounds with a hit are over-represented: about 2.3% of the library has one in this group of screens.
TRPC6 activator – mouse TRPC6 channel activation | AID 2550 | HEK293-TRPC6 membrane potential dye fluorescence; active compounds read high | B-score at 10 µM | hit rate 0.13% among 310,000 | Q61143;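 active = B-score of the integrated fluorescence ratio above library mean plus 3 SD, and starting fluorescence ratio within library mean plus 5 SD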;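 note: higher score means more depolarization so channel activation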
Target sequence (Q61143 whole entry, looked up): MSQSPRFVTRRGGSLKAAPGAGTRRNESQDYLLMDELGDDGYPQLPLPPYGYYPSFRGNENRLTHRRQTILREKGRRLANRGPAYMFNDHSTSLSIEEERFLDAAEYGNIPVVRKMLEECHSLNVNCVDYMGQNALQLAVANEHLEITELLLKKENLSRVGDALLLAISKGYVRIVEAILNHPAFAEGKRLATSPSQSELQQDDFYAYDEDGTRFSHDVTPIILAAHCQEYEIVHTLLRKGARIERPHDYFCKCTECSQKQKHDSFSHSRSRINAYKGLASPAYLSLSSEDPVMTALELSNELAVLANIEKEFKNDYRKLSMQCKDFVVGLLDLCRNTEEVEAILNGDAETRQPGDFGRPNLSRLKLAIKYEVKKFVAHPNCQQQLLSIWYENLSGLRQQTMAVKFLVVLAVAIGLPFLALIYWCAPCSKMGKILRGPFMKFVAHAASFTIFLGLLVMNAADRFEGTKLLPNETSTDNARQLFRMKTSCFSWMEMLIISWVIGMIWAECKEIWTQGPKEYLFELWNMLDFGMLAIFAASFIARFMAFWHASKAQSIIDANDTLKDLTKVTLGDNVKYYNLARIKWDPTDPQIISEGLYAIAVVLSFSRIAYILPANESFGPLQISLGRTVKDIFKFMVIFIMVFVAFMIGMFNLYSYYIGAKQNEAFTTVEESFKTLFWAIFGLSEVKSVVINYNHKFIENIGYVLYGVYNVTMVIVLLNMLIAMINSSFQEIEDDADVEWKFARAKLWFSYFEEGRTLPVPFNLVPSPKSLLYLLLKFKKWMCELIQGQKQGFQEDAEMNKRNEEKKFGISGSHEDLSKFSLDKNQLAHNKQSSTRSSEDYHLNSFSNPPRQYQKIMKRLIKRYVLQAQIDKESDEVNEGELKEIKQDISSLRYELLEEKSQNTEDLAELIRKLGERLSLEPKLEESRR
TRPC4 potent – TRPC4 (mouse) allosteric potentiation. AID 2227. HEK293 TRPC4beta/mu-opioid, DAMGO EC20, Fluo-4 Ca2+ flux; active compounds read high. Q9QUQ5. hit rate 0.42% among 310,000. B-score at 10 µM;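 active = B-score of calcium response area above 5 SD of library B-scores, with initial fluorescence ratio within 5 SD of library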
TRPC4 act – opens the mouse TRPC4 cation channel; B-score at 10 µM; hit rate 0.49% among 310,000; Q9QUQ5; HEK293 TRPC4beta/mu-opioid, Fluo4 calcium fluorescence; active compounds read high;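 active = B-score above 5 SD of library B-scores, and initial fluorescence ratio not above library mean plus 5 SD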;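 note: positive B-score marks a calcium rise read as TRPC4 activation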
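Assay system – TRPC4beta and mu-opioid receptor HEK293 stable cells · Measured by – Fluo4 fluorescence, kinetic · Schedule – dye loading 45 min room temperature, 110 s kinetic read · Read-out – B-scored integrated calcium fluorescence ratio · Controls – buffer and maximal DAMGO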
TRPC6 inhibitor – blocks the mouse TRPC6 cation channel; B-score at 10 µM; hit rate 1.1% among 310,000; HEK293-TRPC6, membrane potential dye, ACh-evoked depolarization; active compounds read low;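 active = B-score under library mean minus 3 SD, initial fluorescence not abnormally high, positive integrated signal ratio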;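 note: B-score derived from integrated fluorescence ratio over the kinetic read; more negative B-score means stronger inhibition of depolarization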
TRPC4 inh – blocks the mouse TRPC4 cation channel. Q9QUQ5. HEK293 TRPC4beta/mu-opioid, DAMGO-evoked Fluo4 calcium flux; active compounds read low. B-score at 10 µM. hit rate 0.39% among 300,000. AID 2247;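 active = B-score over 3 SD under the library average, no early fluorescence shift, positive overall ratio signal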
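Signal: kinetic Fluo4 fluorescence imaging of calcium influx. Material: stable TRPC4beta/mu-opioid receptor HEK293 cells. Probe or stimulus: DAMGO in two steps, submaximal then maximal.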
Hits are given with their value; – = inactive; · = not tested or not shown; ! = not confirmed by another sample.

SMILES	TRPC6 activator	TRPC4 potent	TRPC4 act	TRPC6 inhibitor	TRPC4 inh
Cc1nnc(SCCn2c(N3CCCCCC3)nc3c2c(=O)[nH]c(=O)n3C)s1	–	–	–	–	–
Cn1c(=O)[nH]c(=O)c2c1nc(N1CCN(Cc3ccccc3)CC1)n2CCCc1ccccc1	–	–	–	–	–
N[C@@H](Cc1ccccc1)C(=O)N1CCC(C(=O)N[C@@H](Cc2c[nH]c3ccccc23)C(=O)O)CC1	–	–	–	–	-6
c1ccc(CC2CCN(C3=Nc4cccc5cccc3c45)CC2)cc1	–	–	–	-6.1	–
COc1cc(CNCCc2ccc(F)cc2)ccc1OCc1ccc(Cl)nc1	–	–	–	–	-6
Cc1ccc(/C=N\NC(=O)CNC(=O)C23CC4CC(CC(C4)C2)C3)o1	–	–	–	–	–
COc1ccc(NC(=O)CN(C)CCOc2ccc(Cl)cc2)cc1OC	–	15	–	–	–
O=C(CN(C(=O)CCC(=O)Nc1nccs1)c1ccccc1F)NCc1ccc(F)cc1	–	–	–	–	–
COc1ccccc1N(C(=O)c1snc(C(N)=O)c1N)C(C(=O)NCc1ccccc1)c1ccc(C)o1 (stereo not given)	–	–	–	–	-6
O=C(c1ccc2c(c1)OCO2)C1CCCN(Cc2ccccc2OC(F)F)C1 (stereo not given)	–	–	–	–	-7
COc1cc(C=O)ccc1OC(=O)c1ccc(C(C)C)cc1	–	–	–	–	-6
Cc1ccc(NC(=O)c2cccs2)cc1	–	–	77	–	-6
Cc1cccc(NC(=O)CS(=O)(=O)Cc2ccccc2)n1	–	–	53	–	–
CN1C(C(=O)NCc2ccccc2)CC2Cn3c(nc4cc5ccccc5cc43)C21 (stereo not given)	–	–	–	–	–
Cc1cc(CN2CCCC(C(=O)Nc3ccc(-c4nc5ccccc5[nH]4)cc3)C2)n[nH]1 (stereo not given)	–	–	–	–	-5
C#CC[N+]1(CC#Cc2cccc3ccccc23)CCOCC1	–	37	–	–	–
Cc1ccc(Cl)cc1NC(=O)CNCC(c1ccccc1)N(C)C (stereo not given)	–	–	118	–	–
O=S(=O)(c1ccc(Br)cc1Cl)N1CCN(CCO)CC1	–	–	83	–	–
COc1cccc(NCc2ccc([N+](=O)[O-])s2)c1	–	–	–	–	-6
COc1ccc(NS(=O)(=O)c2cccc(C(=O)NCC(c3ccco3)N(C)C)c2)cc1 (stereo not given)	–	–	–	–	–
Cc1oc(-c2ccccc2Cl)nc1CS(=O)CC(=O)NCCCN1CC(C)CC(C)C1 (stereo not given)	–	–	95	–	–
CCn1c2ccccc2c2cnc(N=CN(C)C)c(C#N)c21	–	–	–	–	–
COc1ccc(-n2c(-c3ccc(Br)cc3)c[n+]3c2CCCCC3)cc1	–	–	–	–	-6
CC(=O)Nc1ccc(/C=N/NC(=O)c2cccc(S(=O)(=O)N3CCOCC3)c2)cc1	–	–	–	–	–
Cc1ccc(-c2nc(SC(C)C(=O)c3c(N)n(C)c(=O)n(C)c3=O)n[nH]2)cc1 (stereo not given)	–	–	–	–	–
SMILES	TRPC6 activator	TRPC4 potent	TRPC4 act	TRPC6 inhibitor	TRPC4 inh
CN1CCN(C(=O)c2cccn(Cc3c(Cl)cccc3Cl)c2=O)CC1	–	–	184	–	–
O=C(NC1CC1)C1=C[C@H](c2csc3ccccc23)C[C@H](OCc2ccc(CO)cc2)O1	–	–	113	–	–
CC(C)[C@H](Nc1nc(-c2ccccc2)nc2c1oc1ccccc12)C(=O)O	–	–	–	–	–
Cc1nnc(Cl)c2nn(-c3ccccc3)c(C)c12	–	–	–	–	–
CCN(CC)Cc1ccc(OC)c(Cl)c1	–	–	–	–	–
COc1ccc(-n2nc(C(=O)NCC(=O)NCCCN3CC(C)CC(C)C3)c3ccccc3c2=O)cc1Cl (stereo not given)	–	–	128	–	–
COc1ccc2oc(C(=O)c3ccccc3)c(NC(=O)CN3CCN(C)CC3)c2c1	–	19	51	-8.1	–
C=CCc1ccccc1OCCCCN1CCCC1	–	–	–	–	–
CN(C)c1ccc(CNCCC(Cc2ccccc2)c2ccco2)cc1 (stereo not given)	–	–	46	–	–
CCOc1ccccc1C(=O)OCC(=O)NCC1CCCCC1	–	–	–	–	–
CCCSc1nc2cc(C)c(C)cc2n1CC(O)CO (stereo not given)	–	–	–	–	–
CCOC(=O)c1cnc2c(C)cccc2c1NCCc1ccc(OC)c(OC)c1	–	–	–	–	-6
NS(=O)(=O)c1ccc(Nc2nc(-c3ccc(O)cc3O)cs2)cc1	–	–	–	–	-6
COc1cccc(CN2CCN(C(=O)c3cccc(OC)c3)CC2)c1	–	–	–	–	–
Cc1ccc2[nH]c(C(=O)N3CCCCC3)cc2c1	–	–	–	–	–
COc1ccc(C2/C(=C(/O)c3ccccc3)C(=O)C(=O)N2CCO)cc1 (stereo not given)	–	–	–	–	–
Cc1cc(OCC(O)CN)ccc1Cl (stereo not given)	–	–	143	–	–
COc1cc(C(=O)NNC(=S)NC(=O)c2ccccc2C)cc(OC)c1OC	–	–	–	–	–
Cc1cccc(NC(=O)/C(C#N)=C/c2cccc([N+](=O)[O-])c2)n1	–	–	–	–	–
Cc1cc(C)c(NC(=O)CS(=O)CC(=O)Nc2ccc(F)cc2F)c(C)c1 (stereo not given)	–	–	–	–	–
Cc1ccccc1C(=O)Nc1c(C(=O)N(CCN(C)C)Cc2ccco2)oc2ccccc12	–	–	45	–	-6
Cn1c2ccccc2c(=O)c2c(=O)n(-c3ccccc3)c(-c3ccc(C(C)(C)C)cc3)nc21	–	21	–	–	–
C[C@H]1CCC[C@@]2(O[C@H](CCO)C[C@@H](O)[C@@H]2O)O1	–	–	–	–	–
Cc1ccc(-c2csc(N(CCCN(C)C)C(=O)c3ccco3)n2)cc1	–	–	–	–	-6
CC(C)c1ccc(N(CC(=O)NCc2ccco2)C(=O)CCC(=O)Nc2ccccn2)cc1	–	–	–	–	–
Cc1c(CCOC(=O)C2C3CC4CC(C3)CC2C4)sc[n+]1CC(=O)c1ccc(Br)cc1 (stereo not given)	–	–	–	–	–
Clc1ccccc1Cc1noc(CN2CCCCC2c2ccccn2)n1 (stereo not given)	–	–	–	–	–
C=C(C)Cn1c(SCC)nc2ccccc2c1=O	–	–	–	–	-5
Cc1nc(SCC(=O)NCCc2ccc(Cl)cc2)nc(C)c1C	–	–	–	–	–
CC1CCN(Cc2c(C(=O)N/N=C/c3cc(Br)ccc3O)nnn2-c2nonc2N)CC1	–	–	–	–	–

Compound activity (PubChem BioAssay)
